Results as given in ChEMBL document CHEMBL1157456, “Unsymmetric aryl-alkyl disulfide growth inhibitors of methicillin-resistant Staphylococcus aureus and Bacillus anthracis” (Bioorg Med Chem, 2008).
≈ marks a conversion by molar mass, not a printed value. Calls of active or inactive are those of the source. The rule behind the calls is not given here.

Columns and labels:
Staphylococcus aureus [1] = assay: Antibacterial activity against Staphylococcus aureus ATCC 25923 assessed as inhibition zone diameter at 20 ug after 24 hrs by Kirby-Bauer test; format: functional; conditions: ATCC 25923, 24 h, read-out: IZ
Procedure, shortened: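 Kirby-Bauer on TSA: a 0.5 McFarland saline suspension was spread as a lawn. 6 mm wells were bored and given 20 µL of 1 mg/mL compound in DMSO (20 ug). Plates ran 24 h at 37 °C. Inhibition zone diameter was averaged over 3 trials.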

Staphylococcus aureus [2] = assay: Antibacterial activity against methicillin-resistant Staphylococcus aureus ATCC 43300 after 24 hrs by serial dilution method; format: functional; conditions: ATCC 43300, 24 h
Staphylococcus aureus [3] = assay: Antibacterial activity against Staphylococcus aureus ATCC 25923 after 24 hrs by serial dilution method; format: functional; conditions: for MIC: ATCC 25923, 24 h
Bacillus anthracis [4] = assay: Antibacterial activity against Bacillus anthracis assessed as inhibition zone diameter at 20 ug after 24 hrs by Kirby-Bauer test; format: functional; conditions: read-out: IZ
Bacillus anthracis [5] = assay: Antibacterial activity against Bacillus anthracis after 24 hrs by serial dilution method; format: functional
Escherichia coli [6] = assay: Inhibition of purified Escherichia coli FabH at 5 uM by trichloroacetic acid precipitation assay relative to control
Procedure, shortened: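 ecFabH (100 nM monomer) was preincubated 15 min at room temperature with 5 µM disulfide in 50 mM sodium phosphate pH 7.4. Radiolabeled 3-ketoacyl-ACP was formed from [1-14C]acetyl-CoA (40 µM) and malonyl-ACP (10 µM), the latter from a coupled S. glaucescens FabD/ACP system. Product was collected by TCA precipitation. Activity was expressed as % decrease versus a no-compound control, in duplicate.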

Escherichia coli [7] = assay: Antibacterial activity against Escherichia coli K12 ATCC 23590 after 24 hrs by serial dilution method; format: functional; conditions: K12, 24 h
[8] = target: T1, Mycobacterial beta-ketoacyl-[acyl-carrier-protein] synthase III (Mycobacterium tuberculosis) (UniProt P9WNG3); assay: Inhibition of Mycobacterium tuberculosis FabH
T1 sequence (whole entry): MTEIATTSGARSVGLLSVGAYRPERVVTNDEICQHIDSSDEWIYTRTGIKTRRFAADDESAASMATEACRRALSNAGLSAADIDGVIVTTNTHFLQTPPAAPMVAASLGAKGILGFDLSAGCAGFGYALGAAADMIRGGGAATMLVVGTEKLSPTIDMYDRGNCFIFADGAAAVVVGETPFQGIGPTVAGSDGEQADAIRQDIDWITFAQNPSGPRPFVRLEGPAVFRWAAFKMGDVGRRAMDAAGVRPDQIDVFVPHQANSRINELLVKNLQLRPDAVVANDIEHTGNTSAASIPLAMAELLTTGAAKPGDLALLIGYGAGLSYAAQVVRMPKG

[9] = Inhibition of Escherichia coli FabH
Escherichia coli [10] = assay: Inhibition of purified Escherichia coli FabH at 1 uM by trichloroacetic acid precipitation assay relative to control
Procedure, shortened: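 Purified ecFabH (100 nM monomer) was preincubated 15 min at room temperature with 1 µM compound in 50 mM sodium phosphate pH 7.4, without CoA. It was then added to [1-14C]acetyl-CoA (40 µM) and malonyl-ACP (10 µM), made with S. glaucescens FabD/ACP. 3-Ketoacyl-ACP was measured by TCA precipitation, as % inhibition versus a no-inhibitor control, in duplicate.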

## CCC(C)SSc1ccccc1[N+](=O)[O-] (configuration not stated)
Staphylococcus aureus [1]
  zone of inhibition at 20 µg/disc: 24 mm
Staphylococcus aureus [2]
  MIC: 32 µg/mL (≈ 131 µM)
Staphylococcus aureus [3]
  MIC: 32 µg/mL (≈ 131 µM)
Bacillus anthracis [4]
  zone of inhibition at 20 µg/disc: 23 mm
Bacillus anthracis [5]
  MIC: 32 µg/mL (≈ 131 µM)

## CCSSc1ccc([N+](=O)[O-])cc1
Escherichia coli [6]
  inhibition: 98%
Escherichia coli [7]
  MIC: 16 µg/mL (≈ 74.3 µM)
Staphylococcus aureus [2]
  MIC: 16 µg/mL (≈ 74.3 µM)
Staphylococcus aureus [3]
  MIC: 1 µg/mL (≈ 4.64 µM)
Bacillus anthracis [5]
  MIC: 0.25 µg/mL (≈ 1.16 µM)

## CCC(C)SSc1ccc([N+](=O)[O-])cc1 (configuration not stated)
Escherichia coli [6]
  inhibition: 96%
Escherichia coli [7]
  MIC: 128 µg/mL (≈ 526 µM)
Staphylococcus aureus [2]
  MIC: 1 µg/mL (≈ 4.11 µM)
Staphylococcus aureus [3]
  MIC: 0.8 µg/mL (≈ 3.29 µM)
Bacillus anthracis [5]
  MIC: 0.5 µg/mL (≈ 2.05 µM)

## CSSc1ccccn1
Staphylococcus aureus [1]
  zone of inhibition at 20 µg/disc: 23 mm

## CSSc1ccccc1[N+](=O)[O-]
Staphylococcus aureus [1]
  zone of inhibition at 20 µg/disc: 37 mm
Staphylococcus aureus [2]
  MIC: 32 µg/mL (≈ 159 µM)
Staphylococcus aureus [3]
  MIC: 16 µg/mL (≈ 79.5 µM)
Bacillus anthracis [4]
  zone of inhibition at 20 µg/disc: 31 mm
Bacillus anthracis [5]
  MIC: 16 µg/mL (≈ 79.5 µM)

## CSSc1ccc(F)c(F)c1
Staphylococcus aureus [1]
  zone of inhibition at 20 µg/disc: 11 mm

## CSSCCc1ccc([N+](=O)[O-])cc1
Staphylococcus aureus [3]
  Activity: Active
Bacillus anthracis [5]
  MIC: 64 µg/mL (≈ 279 µM)

## CCSSc1ccccc1[N+](=O)[O-]
Staphylococcus aureus [1]
  zone of inhibition at 20 µg/disc: 40 mm
Staphylococcus aureus [2]
  MIC: 32 µg/mL (≈ 149 µM)
Staphylococcus aureus [3]
  MIC: 16 µg/mL (≈ 74.3 µM)
Bacillus anthracis [4]
  zone of inhibition at 20 µg/disc: 35 mm
Bacillus anthracis [5]
  MIC: 16 µg/mL (≈ 74.3 µM)

## CN[C@H](CC(C)C)C(=O)N[C@H]1C(=O)N[C@@H](CC(N)=O)C(=O)N[C@H]2C(=O)N[C@H]3C(=O)N[C@H](C(=O)N[C@H](C(=O)O)c4cc(O)cc(O)c4-c4cc3ccc4O)[C@H](O)c3ccc(c(Cl)c3)Oc3cc2cc(c3O[C@@H]2O[C@H](CO)[C@@H](O)[C@H](O)[C@H]2O[C@H]2C[C@](C)(N)[C@H](O)[C@H](C)O2)Oc2ccc(cc2Cl)[C@H]1O [VANCOMYCIN]
Staphylococcus aureus [1]
  zone of inhibition at 20 µg/disc: 27 mm
Staphylococcus aureus [3]
  MIC: 0.25 µg/mL (≈ 0.173 µM)

## CC(C)SSc1ccc([N+](=O)[O-])cc1
Escherichia coli [6]
  inhibition: 98.5%
Escherichia coli [7]
  MIC: 96 µg/mL (≈ 419 µM)
Staphylococcus aureus [2]
  MIC: < 0.125 µg/mL
Staphylococcus aureus [3]
  MIC: < 0.125 µg/mL
Bacillus anthracis [5]
  MIC: 0.125 µg/mL (≈ 0.545 µM)

## CCCCCCCCCCOC(=O)SSCCO
[8]
  Activity: Active

## CSSc1ccc([N+](=O)[O-])cc1
Staphylococcus aureus [1]
  zone of inhibition at 20 µg/disc: 35 mm
Escherichia coli [6]
  inhibition: 94%
Escherichia coli [7]
  MIC: 16 µg/mL (≈ 79.5 µM)
Staphylococcus aureus [2]
  MIC: 32 µg/mL (≈ 159 µM)
Staphylococcus aureus [3]
  MIC: 16 µg/mL (≈ 79.5 µM)
Bacillus anthracis [5]
  MIC: 1 µg/mL (≈ 4.97 µM)

## O=C(O)c1cc([N+](=O)[O-])ccc1SSc1ccc([N+](=O)[O-])cc1C(=O)O
Staphylococcus aureus [3]
  Activity: inactive

## CC(C)SSc1cccc([N+](=O)[O-])c1
Staphylococcus aureus [2]
  MIC: 16 µg/mL (≈ 69.8 µM)
Staphylococcus aureus [3]
  MIC: < 0.125 µg/mL
Bacillus anthracis [5]
  MIC: 1 µg/mL (≈ 4.36 µM)

## CSSc1ccc(C)c(C)c1
Staphylococcus aureus [1]
  zone of inhibition at 20 µg/disc: 10 mm

## CSSCCNC(=O)CCNC(=O)[C@@H](O)C(C)(C)COP(=O)(O)OP(=O)(O)OC[C@H]1O[C@@H](n2cnc3c(N)ncnc32)[C@H](O)[C@@H]1OP(=O)(O)O
[9]
  IC50: 57 µM

## CSSCc1ccc([N+](=O)[O-])cc1
Staphylococcus aureus [3]
  Activity: Active
Bacillus anthracis [5]
  MIC: 32 µg/mL (≈ 149 µM)

## CCSSc1cccc([N+](=O)[O-])c1
Staphylococcus aureus [1]
  zone of inhibition at 20 µg/disc: 45 mm
Staphylococcus aureus [2]
  MIC: 64 µg/mL (≈ 297 µM)
Staphylococcus aureus [3]
  MIC: 8 µg/mL (≈ 37.2 µM)
Bacillus anthracis [4]
  zone of inhibition at 20 µg/disc: 40 mm
Bacillus anthracis [5]
  MIC: 8 µg/mL (≈ 37.2 µM)

## CCCCSSc1ccc([N+](=O)[O-])cc1
Escherichia coli [6]
  inhibition: 93%
Escherichia coli [7]
  MIC: 96 µg/mL (≈ 394 µM)
Staphylococcus aureus [2]
  MIC: 32 µg/mL (≈ 131 µM)
Staphylococcus aureus [3]
  MIC: 1 µg/mL (≈ 4.11 µM)
Bacillus anthracis [5]
  MIC: 1 µg/mL (≈ 4.11 µM)

## CC(C)SSc1ccccc1[N+](=O)[O-]
Staphylococcus aureus [1]
  zone of inhibition at 20 µg/disc: 31 mm
Staphylococcus aureus [2]
  MIC: 32 µg/mL (≈ 140 µM)
Staphylococcus aureus [3]
  MIC: 16 µg/mL (≈ 69.8 µM)
Bacillus anthracis [4]
  zone of inhibition at 20 µg/disc: 27 mm
Bacillus anthracis [5]
  MIC: 32 µg/mL (≈ 140 µM)

## CSc1ccc([N+](=O)[O-])cc1
Staphylococcus aureus [3]
  Activity: inactive

## CCC(C)SSc1cccc([N+](=O)[O-])c1 (configuration not stated)
Staphylococcus aureus [1]
  zone of inhibition at 20 µg/disc: 45 mm
Staphylococcus aureus [2]
  MIC: 32 µg/mL (≈ 131 µM)
Staphylococcus aureus [3]
  MIC: 8 µg/mL (≈ 32.9 µM)
Bacillus anthracis [4]
  zone of inhibition at 20 µg/disc: 41 mm
Bacillus anthracis [5]
  MIC: 8 µg/mL (≈ 32.9 µM)

## CSSc1ccc(NC(C)=O)cc1
Staphylococcus aureus [1]
  zone of inhibition at 20 µg/disc: 20 mm

## CSSc1ccc(N)cc1
Staphylococcus aureus [1]
  zone of inhibition at 20 µg/disc: 0 mm

## CSSc1cccc([N+](=O)[O-])c1
Staphylococcus aureus [1]
  zone of inhibition at 20 µg/disc: 36 mm
Staphylococcus aureus [2]
  MIC: 64 µg/mL (≈ 318 µM)
Staphylococcus aureus [3]
  MIC: 16 µg/mL (≈ 79.5 µM)
Bacillus anthracis [4]
  zone of inhibition at 20 µg/disc: 43 mm
Bacillus anthracis [5]
  MIC: 8 µg/mL (≈ 39.7 µM)

## CSSc1ccccc1CO
Staphylococcus aureus [1]
  zone of inhibition at 20 µg/disc: 14 mm

## CO[C@H]1C(=O)N(SC)[C@H]1c1ccccc1Cl
Escherichia coli [10]
  inhibition: 89%

## CC1(C)S[C@@H]2[C@H](NC(=O)Cc3ccccc3)C(=O)N2[C@H]1C(=O)O [PENICILLIN G]
Staphylococcus aureus [1]
  zone of inhibition at 20 µg/disc: 33 mm
Staphylococcus aureus [2]
  MIC: 64 µg/mL (≈ 191 µM)
Staphylococcus aureus [3]
  MIC: 0.03 µg/mL (≈ 0.0897 µM)

## CCCSSc1ccc([N+](=O)[O-])cc1
Staphylococcus aureus [1]
  zone of inhibition at 20 µg/disc: 43 mm
Escherichia coli [6]
  inhibition: 91%
Escherichia coli [7]
  MIC: 64 µg/mL (≈ 279 µM)
Staphylococcus aureus [2]
  MIC: 16 µg/mL (≈ 69.8 µM)
Staphylococcus aureus [3]
  MIC: 16 µg/mL (≈ 69.8 µM)
Bacillus anthracis [5]
  MIC: 1 µg/mL (≈ 4.36 µM)

## CCC(C)SN1C(=O)[C@H](OC)[C@@H]1c1ccccc1Cl (some centres not stated)
Escherichia coli [10]
  inhibition: 30%

## CCOc1cccc(SSC)c1
Staphylococcus aureus [1]
  zone of inhibition at 20 µg/disc: 9 mm
